How the values were obtained:
[1] = molecular target: T1, Tyrosine-protein phosphatase non-receptor type 1 (Homo sapiens, UniProt P18031); test: Inhibition of PTP1B (unknown origin)-mediated pNPP hydrolysis to 4-nitrophenol after 60 mins by spectrophotometric analysis
T1 sequence (P18031 whole entry): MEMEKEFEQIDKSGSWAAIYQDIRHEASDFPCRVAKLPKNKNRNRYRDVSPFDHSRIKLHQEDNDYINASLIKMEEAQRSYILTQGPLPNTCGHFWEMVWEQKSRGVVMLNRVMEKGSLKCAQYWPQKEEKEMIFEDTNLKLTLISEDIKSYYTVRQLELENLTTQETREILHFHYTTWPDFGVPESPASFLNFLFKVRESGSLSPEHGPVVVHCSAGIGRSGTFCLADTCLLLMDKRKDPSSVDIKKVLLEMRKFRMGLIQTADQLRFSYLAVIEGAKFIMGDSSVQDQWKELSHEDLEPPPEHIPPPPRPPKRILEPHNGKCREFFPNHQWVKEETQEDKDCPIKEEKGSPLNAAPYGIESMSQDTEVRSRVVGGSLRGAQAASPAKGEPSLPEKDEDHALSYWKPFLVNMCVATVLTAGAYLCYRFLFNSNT
How it was run: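 Colorimetric pNPP assay at room temperature in 25 mM Tris pH 7.5, 75 mM NaCl, 1 mM DTT, 0.1% BSA. Compound dilution series was added, and the reaction was started with 5 nM PTP1B. After 60 min it was stopped with NaOH. 4-Nitrophenol was read at 405 nm, with corrections for substrate and compound absorbance.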

[2] = molecular target: T2, Tyrosine-protein phosphatase non-receptor type 2 (Homo sapiens, UniProt P17706); test: Inhibition of TCPTP (unknown origin)
T2 sequence (P17706 whole entry): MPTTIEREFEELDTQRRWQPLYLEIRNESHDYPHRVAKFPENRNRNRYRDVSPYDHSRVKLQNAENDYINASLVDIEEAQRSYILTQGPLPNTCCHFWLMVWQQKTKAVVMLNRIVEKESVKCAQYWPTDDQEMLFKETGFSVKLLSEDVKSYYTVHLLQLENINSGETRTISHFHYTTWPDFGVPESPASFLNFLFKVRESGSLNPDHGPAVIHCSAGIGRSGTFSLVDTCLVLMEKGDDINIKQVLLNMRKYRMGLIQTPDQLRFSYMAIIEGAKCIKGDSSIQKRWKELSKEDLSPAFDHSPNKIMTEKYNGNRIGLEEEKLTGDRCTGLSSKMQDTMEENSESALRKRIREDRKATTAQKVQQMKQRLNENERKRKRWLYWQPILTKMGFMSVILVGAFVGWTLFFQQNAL

[3] = molecular target: T1, Tyrosine-protein phosphatase non-receptor type 1; test: Inhibition of PTP1B (unknown origin)

SMILES	Ki [1]	Ki [2]	Ki [3]
O=C(O)c1ccc(CC(c2nc3ccccc3[nH]2)S(=O)(=O)Nc2ccc(F)cc2)cc1 (stereo not given)	> 500 µM		
O=C(O)COc1ccc(CC(c2nc3ccccc3[nH]2)S(=O)(=O)Nc2ccc(F)cc2)cc1O (stereo not given)	162 µM		
O=C(O)C(=O)Nc1ccc(CC(c2nc3ccccc3[nH]2)S(=O)(=O)Nc2ccc(F)cc2)cc1 (stereo not given)	67.5 µM		
O=S(=O)(Nc1ccc(F)cc1)C(Cc1ccc(O)c(O)c1)c1nc2ccccc2[nH]1 (stereo not given)	211 µM		
O=C(O)COc1ccc(CC(c2nc3ccccc3o2)S(=O)(=O)Nc2ccc(F)cc2)cc1O (stereo not given)	66.5 µM		
O=C(O)C(=O)Nc1ccc(C[C@H](c2nc3ccccc3o2)S(=O)(=O)Nc2ccc(F)cc2)cc1	35 µM		
CN(c1ccc(F)cc1)S(=O)(=O)C(Cc1ccc(NC(=O)C(=O)O)cc1)c1nc2ccccc2[nH]1 (stereo not given)	125 µM		
NS(=O)(=O)C(Cc1ccc(NC(=O)C(=O)O)cc1)c1nc2ccccc2o1 (stereo not given)	331 µM	137 µM	
CC(C)(C)NS(=O)(=O)C(Cc1ccc(NC(=O)C(=O)O)cc1)c1nc2ccccc2o1 (stereo not given)	228 µM	135 µM	
CCCCNS(=O)(=O)C(Cc1ccc(NC(=O)C(=O)O)cc1)c1nc2ccccc2o1 (stereo not given)	82.4 µM	33.4 µM	
O=C(O)C(=O)Nc1ccc(CC(c2nc3ccccc3o2)S(=O)(=O)NCCc2ccc(Cl)cc2)cc1 (stereo not given)	41 µM		
O=C(O)C(=O)Nc1ccc(CC(c2nc3ccccc3o2)S(=O)(=O)N(Cc2ccc(F)cc2)Cc2ccc(F)cc2)cc1 (stereo not given)	10 µM		
O=C(O)C(=O)Nc1ccc(C[C@H](c2nc3ccccc3o2)S(=O)(=O)N(Cc2ccc(Cl)cc2)Cc2ccc(Cl)cc2)cc1	6.7 µM	3.7 µM	
O=C(O)C(=O)Nc1ccc(CC(c2nc3ccccc3o2)S(=O)(=O)N(Cc2ccccc2C(F)(F)F)Cc2ccccc2C(F)(F)F)cc1 (stereo not given)	6.8 µM		
O=C(O)C(=O)Nc1ccc(CC(c2nc3ccccc3o2)S(=O)(=O)N(Cc2cccc(C(F)(F)F)c2)Cc2cccc(C(F)(F)F)c2)cc1 (stereo not given)	35 µM	21 µM	
O=C(O)C(=O)Nc1ccc(CC(c2nc3ccccc3o2)S(=O)(=O)N(Cc2ccc(C(F)(F)F)cc2)Cc2ccc(C(F)(F)F)cc2)cc1 (stereo not given)	7.7 µM	12.5 µM	
COc1ccc(CN(Cc2ccc(OC)cc2)S(=O)(=O)C(Cc2ccc(NC(=O)C(=O)O)cc2)c2nc3ccccc3o2)cc1 (stereo not given)	14 µM	18.9 µM	
O=C(O)C(=O)Nc1ccc(CC(c2nc3ccccc3o2)S(=O)(=O)N(Cc2ccc(OC(F)(F)F)cc2)Cc2ccc(OC(F)(F)F)cc2)cc1 (stereo not given)	16.8 µM	17.2 µM	
CC(C)(C)c1ccc(CN(Cc2ccc(C(C)(C)C)cc2)S(=O)(=O)C(Cc2ccc(NC(=O)C(=O)O)cc2)c2nc3ccccc3o2)cc1 (stereo not given)	14.9 µM	6.4 µM	
O=C(O)CN(CC(=O)O)S(=O)(=O)C(Cc1ccc(NC(=O)C(=O)O)cc1)c1nc2ccccc2o1 (stereo not given)	235 µM	22 µM	
Cc1ccc(NS(=O)(=O)C(Cc2ccc(NC(=O)C(=O)O)cc2)c2nc3ccccc3o2)cc1 (stereo not given)	62 µM	9.2 µM	
O=C(O)C(=O)Nc1ccc(CC(c2nc3ccccc3o2)S(=O)(=O)Nc2ccc(C(F)(F)F)cc2)cc1 (stereo not given)	23.6 µM	8 µM	
COc1ccc(NS(=O)(=O)C(Cc2ccc(NC(=O)C(=O)O)cc2)c2nc3ccccc3o2)cc1 (stereo not given)	68.8 µM	134 µM	
CC(C)Oc1ccc(NS(=O)(=O)C(Cc2ccc(NC(=O)C(=O)O)cc2)c2nc3ccccc3o2)cc1 (stereo not given)	92 µM	101 µM	
CC(=O)NS(=O)(=O)C(Cc1ccc(NC(=O)C(=O)O)cc1)c1nc2ccccc2o1 (stereo not given)	63 µM	86.5 µM	
O=C(O)C(=O)Nc1ccc(CC(c2nc3ccccc3o2)S(=O)(=O)NC(=O)c2ccccc2)cc1 (stereo not given)	125 µM	256 µM	
O=C(O)C(=O)Nc1ccc(CC(c2nc3ccccc3o2)S(=O)(=O)NC(=O)c2ccc(Cl)cc2)cc1 (stereo not given)	82.4 µM	13.1 µM	
CCc1cc(CN(C(C)=O)C(=O)NCCCCOc2cccc(O)c2C(=O)OC)ccc1N(C(=O)C(=O)O)c1ccccc1C(=O)O			0.018 µM

Reference: ChEMBL document CHEMBL2375266, “Design and synthesis of 2-substituted benzoxazoles as novel PTP1B inhibitors” (Bioorg Med Chem Lett, 2013)
